# From PubChem
# Only some compounds are listed: those with a hit (about 4.2% of all), similar ones and a draw of the others.
# Insulin prom up – insulin promoter activators in MIN6 cells, imaging, high-content screening, mouse beta cells | hit rate 0.3% among 190,000 | MIN6 insulin promoter-GFP reporter; hits give high values | z-score at 5 µM;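 active = z-score above 3 at 5 µM with at least 500 cells counted in the well; inconclusive = wells under 500 cells, flagged as cytotoxic or low count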
# SKKanGAS inh – S. pyogenes SKKanGAS growth inhibitors in kanamycin, primary screen, streptokinase expression inhibitor project, SKKanGAS strain, BacTiter-Glo luminescence; 6 h; inhibition, % at 7.5 µM; hit rate 1.3% among 300,000; AID 1662, 2009;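 active = mean replicate score, as percent of positive control median, at least 50; inconclusive = mean below 50 but one replicate at or above 50; inactive = mean and every replicate below 50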;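 note: strain carries kanamycin resistance gene driven by streptokinase promoter and grows in 40 µg/ml kanamycin; loss of luminescence reflects streptokinase promoter inhibition or plain growth inhibition; 0% = median of DMSO wells and 100% = positive control at its reference dose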
# Cl transport mod – KCC2 cotransporter modulators, thallium flux, primary screen, cell-based, HEK293 KCC2, FluoZin-2 fluorescence, MLSMR. Solute carrier family 12 member 5 (Homo sapiens), Q9H2X9. KCC2 cells, thallium flux FluoZin-2 fluorescence. B-score of Tl+ flux slope (higher = more flux/activation; lower = inhibition) at 10 µM. hit rate 2.2% among 190,000. AID 1456, 2008;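 active = thallium flux slope and its plate-corrected score both differing from the plate sample mean at a set confidence after two filtering rounds, in either direction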;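 note: slope of fluorescence scaled to starting intensity during 10 to 20 s after thallium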
# WT yeast gro inh – growth inhibition of WT strain, primary screen, mitochondrial fusion inhibitor project, WT and mutant strains, chemical genetic; hit rate 2.1% among 190,000; mitochondrial fusion phenotypic screen; inhibition, % at 10 µM; in the data active = inhibition above about 58%; tested in S. cerevisiae
# Rad51 HR inh – human RAD51 strand exchange inhibitors, primary screen, biochemical, fluorescence; hRad51 DNA strand exchange, fluorescence dequenching; inhibition, % at 10 µM; DNA repair protein RAD51 homolog 1 (Homo sapiens), Q06609; hit rate 0.085% among 200,000;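 active = inhibition above 40% at the single screening dose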;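 note: 0% = DMSO control wells and 100% = blanks with heterologous ssDNA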
#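 Assay system: Human Rad51 nucleoprotein filaments preassembled on unlabelled ssDNA | Reagent: Donor/quencher-labelled 47-bp dsDNA substrate | Doses: One concentration, 10 µM final | Times: 37 °C 15-min filament assembly, 30-min compound preincubation, 15-min exchange | Technique: Fluorescein emission 520 nm, excitation 485 nm | Benchmarks: Plate control and blank wells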
# Autophagy HCS – autophagy modulators in MEF cells, primary screen, imaging, high-content, MEF GFP-LC3; MEF GFP-LC3 puncta imaging; test concentration mostly 10 µM; hit rate 0.98% among 190,000; AID 463193, 2010; calls only at 10 µM (by protocol);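 active = percentage of spot-positive cells more than 3 SD above its plate mean, without a fluorescence outlier flag or 80% toxicity; inconclusive = no clear call, values can overlap the other calls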;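 note: spot-positive cell cutoff set from DMSO-treated cells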
# KCC2 secondary – KCC2 modulators in sodium-free buffer, confirmation, cell-based, HEK293 KCC2, thallium flux, secondary assay. shares compounds with Cl transport mod. FluoZin2 fluorescence; hits give high values. normalised thallium flux (F/F0 slope) at 10 µM. hit rate 15% among 3,700. AID 1713, 2009;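 active = thallium flux slope above the same plate's solvent-only control mean plus 3 SD; inconclusive = the two replicate wells disagree; inactive = no significant difference from solvent-only control wells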
# KCC2 bumet counter – thallium flux persisting under bumetanide in KCC2 cells, confirmation, counter-screen for KCC2 modulator project, cell-based, HEK293 KCC2, FluoZin2, secondary assay 3 | HEK293-KCC2 + bumetanide/ouabain; hits give high values | hit rate 49% among 3,700 | AID 1714, 2009 | normalized thallium flux at 10 µM | shares compounds with Cl transport mod;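 active = thallium entry rate above the same plate's blocked-transporter control wells by more than 3 SD; inconclusive = the two repeat wells disagree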;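 note: raw slope of fluorescence over initial fluorescence between 10 and 20 s after thallium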
# KCC2 sec2 – KCC2 modulators without ouabain present, confirmation, cell-based, HEK293 KCC2, thallium flux, FluoZin2, secondary assay 2. shares compounds with Cl transport mod. thallium flux FluoZin2 fluorescence; actives lie on both sides; F/F0 rise rate, 10–20 s post-thallium. normalized thallium flux at 10 µM. hit rate 23% among 3,700. AID 1715, 2009;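 active = thallium flux slope more than 3 SD above or below the plate's solvent-only control mean, mostly below; inconclusive = the two repeat wells disagreed; inactive = no significant shift from solvent-only controls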;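 note: raw slope with 0.1% DMSO as baseline and bumetanide as block control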
# HEK counter1 – thallium flux modulation in parental HEK cells, confirmation, counter-screen for KCC2 modulator project, cell-based, counterscreen 1. HEK293 parental cells, thallium flux FluoZin2, ouabain; baseline-ratio fluorescence slope, 10–20 s after thallium. hit rate 46% among 3,700. AID 1716, 2009. shares compounds with Cl transport mod. thallium flux rate (normalised fluorescence) at 10 µM;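 active = thallium flux rate significantly above the same plate's solvent-only control wells, beyond their mean plus 3 SD; inconclusive = the two replicate wells gave conflicting results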
# KCC2 retest ouab – KCC2 inhibitors and activators, ouabain retest, confirmation, HEK-KCC2 cells; shares compounds with Cl transport mod; HEK293-KCC2, thallium flux FluoZin2 fluorescence; bidirectional: low = inhibitor, high = activator; raw Tl+ flux slope (below DMSO = inhibition, above = activation) at 10 µM; hit rate 48% among 3,700;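 active = thallium flux slope beyond 3 SD from same-plate DMSO control mean in most replicates, usually higher, sometimes lower; inconclusive = repeat tests gave conflicting results; inactive = no significant difference from controls in most replicates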;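 note: slope of initial-normalized fluorescence between seconds 10 and 20 after thallium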
# HEK293 Tl flux2 – native HEK Tl+ uptake effects, second counter-screen – HEK cells, counterscreen 2, counter-screen for KCC2 modulator project, confirmation; shares compounds with Cl transport mod; thallium flux slope at 10 µM; HEK293 parental, thallium flux FluoZin-2 fluorescence slope; AID 1718, 2009; hit rate 33% among 3,700;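 active = thallium flux slope above the same plate's solvent-control mean plus 3 SD in both duplicate wells; inconclusive = duplicate wells that disagreed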;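 note: run without ouabain in cells lacking the KCC2 cotransporter; slope of fluorescence scaled to its starting value between 10 and 20 s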
# An asterisk follows results filed as active; i = inactive; ? = inconclusive; / = no result given.
SMILES,Insulin prom up,SKKanGAS inh,Cl transport mod,WT yeast gro inh,Rad51 HR inh,Autophagy HCS,KCC2 secondary,KCC2 bumet counter,KCC2 sec2,HEK counter1,KCC2 retest ouab,HEK293 Tl flux2
CCOc1ccc2nc(SC3CC(=O)N(c4cccc(OC)c4)C3=O)sc2c1 (centres undefined),0.24,-6,4.7*,32,3,i,0.024*,0.015*,0.033,0.0093*,0.022*,?
CN(C)S(=O)(=O)N(CC(=O)NCCSCc1ccccc1)c1ccccc1,/,-3,-3.7*,10,20,i,0.0062,0.006*,0.024*,0.0071,?,0.01
COc1ccc(CN2CCN(C3CCC3)CC2CCO)c(C)c1C (centres undefined),/,3,/,/,/,/,/,/,/,/,/,/
CC(C)(C)N(Cc1ccccc1)C(=O)CSc1nnc(CNc2ccc(F)cc2)o1,-0.27,-19,-5.3*,2,1,i,0.0062,0.006,0.029,0.0072,0.013*,0.012
Cc1csc(N(C)C(=O)CSc2nnc(COc3cccc4ccccc34)o2)n1,-0.91,2,/,12,3,i,0.007,0.006,0.027,0.0063,0.015*,0.0091
C/C(=N/NC(=O)c1cc(C)[nH]n1)c1ccco1,-0.44,-4,0.075,/,-3,/,/,/,/,/,/,/
Cn1c(SCC(=O)N2CCCC2=O)nc2ccccc21,0.17,6,0.18,-12,7,i,/,/,/,/,/,/
O=C(NC(=S)NNC(=O)c1ccccc1O)c1ccco1,0.8,65*,3.5*,12,-7,i,0.011,0.013*,0.035,?,?,0.011
S=c1[nH]nc(-c2ccccn2)n1/N=C/c1ccc(-c2ccccc2Br)o1,-0.23,9,84*,27,0,i,0.006,0.14*,0.17*,0.14*,0.14*,0.15*
O=C1/C(=C/c2ccc(Cl)cc2)NC(=S)N1Cc1cccnc1,0.52,-1,5.2*,22,-4,i,0.007,0.0088*,0.035,0.01*,0.021,0.011
CC(=O)Nc1ccc(N=Nc2ccc(O)cc2)cc1,1.1,-9,-0.15,-6,-7,i,/,/,/,/,/,/
COc1ccc(C(=O)CC(=O)c2ccccc2O)cc1OC,0.33,10,7.1*,-4,3,i,0.0075,0.011*,0.037,0.013*,0.023,0.011
Nn1c(SCC(=O)Nc2ccc3c(c2)OCCO3)nnc1-c1ccncc1,/,-1,/,/,/,/,/,/,/,/,/,/
COc1ccc(Br)cc1CN(C)CC(=O)Nc1cc(Cl)ccc1Cl,-0.12,-1,0.91,10,11,i,/,/,/,/,/,/
